# Reference: article PMC6133083 (European Journal of Drug Metabolism and Pharmacokinetics, 2018)
# Experiments:
# [1] = FVB mice, microemulsion dosing; cited from earlier work
# P-gp/BCRP = settings: humans, oral dosing; cited from earlier work
# [2] = tested on: P-gp/BCRP at the non-human primate BBB; settings: intravenous administration; cited from earlier work
# [3] = rats and monkeys, after intravenous [14C]tariquidar; cited from earlier work
# P-gp at the BBB [4] = settings: rats, plasma concentration; cited from earlier work
# human BCRP = settings: cited from earlier work
# [5] = Tolerability of tariquidar administration in rats; type: in vivo, Sprague–Dawley rats; settings: 15 mg/kg single dose, intravenous, oral or intraperitoneal
# P-gp at the human BBB = settings: humans, P-gp inhibition at the BBB, plasma concentration; cited from earlier work
# [6] = type: in vivo, Sprague–Dawley rats
# Outline: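 Male Sprague–Dawley rats (10–12 weeks, 0.31–0.48 kg), n = 5/group, given 15 mg/kg once as solution or microemulsion by gavage or i.p. injection. The solution only was also given as an i.v. tail-vein bolus under isoflurane. Sublingual blood was drawn at 0.5, 1, 2, 4, 8 and 24 h. Plasma was methanol-precipitated and assayed by LC–MS/MS (calibration 0.005–10 µg/mL). Cmax, Tmax and trapezoidal AUC0–24 came from non-fitted data, expressed relative to i.v.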
# P-gp at the BBB [7] = settings: humans, cited from earlier work
# [8] = humans, after intravenous administration; cited from earlier work
# human P-gp = settings: cited from earlier work
# [9] = Sprague-Dawley, rat, plasma, iv, 15 mg/kg
# [10] = intraperitoneal dosing, both formulations pooled, rats
# [11] = oral dosing irrespective of formulation, rats
smiles,measurement,setting,value
COc1cc2c(cc1OC)CN(CCc1ccc(NC(=O)c3cccc4c(=O)c5cccc(OC)c5[nH]c34)cc1)CC2 [elacridar],oral bioavailability,[1],47%
same,effect on brain uptake of [11C]erlotinib,P-gp/BCRP,failed to increase brain uptake
same,increase in brain distribution of [11C]erlotinib,[2],3.5 fold
COc1cc2c(cc1OC)CN(CCc1ccc(NC(=O)c3cc(OC)c(OC)cc3NC(=O)c3cnc4ccccc4c3)cc1)CC2 [tariquidar],tariquidar-related material in plasma existing as unchanged parent compound,[3],> 95%
same,in vivo half-maximum effect concentration (EC50) to increase brain uptake of (R)-[11C]verapamil,P-gp at the BBB [4],545 ± 30 ng/mL
same,in vitro EC50 for inhibition of its own transport,human BCRP; human BCRP,201 ng/mL
same,ratio of EC50 for human BCRP to EC50 for human P-gp,"human BCRP; inhibition of its own transport, in vitro",approximately 20 fold
same,tolerability,[5],well tolerated by all animals
same,in vivo EC50,P-gp at the human BBB,1454 ng/mL
same,AUC(0-t),[6]; [9],25200 ng·h/mL
same,Cmax,[6]; [9],1900 ng/mL
same,Tmax,[6]; [9],30 min
same,concentration at 30 min,[6]; [9],1910 ± 290 ng/mL
same,mean AUC0–24 as % of value after intravenous dosing,[6]; [10],~97%
same,mean Cmax as % of value after intravenous dosing,[6]; [10],approximately 80%
same,mean AUC0–24 as % of value after intravenous exposure,[6]; [11],~79%
same,mean Cmax as % of value after intravenous exposure,[6]; [11],approximately 65%
same,increase in brain distribution of (R)-[11C]verapamil and [11C]N-desmethyl-loperamide,"P-gp at the BBB [7]; PET, continuous intravenous infusion",up to fivefold increases
same,effect on brain distribution of [11C]N-desmethyl-loperamide,P-gp at the BBB [7]; orally administered tariquidar,failed to reveal an effect
same,tariquidar metabolites in plasma,[8],no tariquidar metabolites were found in plasma
same,in vitro EC50 for inhibition of its own transport,human P-gp,11 ng/mL
